Reference: ChEMBL document CHEMBL1240365, “Effects of ceftobiprole and oxacillin on mecA expression in methicillin-resistant Staphylococcus aureus clinical isolates” (2010)
Values after ≈ are worked out from the molar mass of the structure shown.

Experiments:
Format in all cases: functional
Staphylococcus aureus [1] = test: Induction of mecA gene expression in beta-lactamase positive SCCmec type 3 methicillin-resistant Staphylococcus aureus isolate 14567 at MIC after 1 hr by multiplex PCR method
Staphylococcus aureus [2] = test: Induction of mecA gene expression in beta-lactamase positive SCCmec type 3 methicillin-resistant Staphylococcus aureus isolate 12597 at MIC after 1 hr by multiplex PCR method
Staphylococcus aureus [3] = test: Antibacterial activity against beta-lactamase positive SCCmec type 1 methicillin-resistant Staphylococcus aureus isolate 11631 by broth microdilution method
Procedure, shortened: (§1)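 MIC by broth microdilution in cation-adjusted Mueller-Hinton broth per CLSI recommendations. The isolates were mecA-positive MRSA, SCCmec-typed mainly by multiplex PCR. Every isolate was beta-lactamase positive by whole-cell nitrocefin hydrolysis.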

Staphylococcus aureus [4] = test: Induction of mecA gene expression in beta-lactamase positive SCCmec type nontypeable methicillin-resistant Staphylococcus aureus isolate 17329 at MIC after 1 hr by multiplex PCR method
Staphylococcus aureus [5] = test: Induction of mecA gene expression in beta-lactamase positive SCCmec type 5 methicillin-resistant Staphylococcus aureus isolate 12868 at MIC after 1 hr by multiplex PCR method
Staphylococcus aureus [6] = test: Antibacterial activity against beta-lactamase positive SCCmec type 5 methicillin-resistant Staphylococcus aureus isolate 12868 by broth microdilution method; procedure, shortened: as §1
Staphylococcus aureus [7] = test: Antibacterial activity against beta-lactamase positive SCCmec type 1 methicillin-resistant Staphylococcus aureus isolate 12575 by broth microdilution method; procedure, shortened: as §1
Staphylococcus aureus [8] = test: Antibacterial activity against beta-lactamase positive SCCmec type 3 methicillin-resistant Staphylococcus aureus isolate 12662 by broth microdilution method; procedure, shortened: as §1
Staphylococcus aureus [9] = test: Induction of mecA gene expression in beta-lactamase positive SCCmec type 1 methicillin-resistant Staphylococcus aureus isolate 11631 at MIC after 1 hr by multiplex PCR method
Staphylococcus aureus [10] = test: Antibacterial activity against beta-lactamase positive SCCmec type 2 methicillin-resistant Staphylococcus aureus isolate 11218 by broth microdilution method; procedure, shortened: as §1
Staphylococcus aureus [11] = test: Antibacterial activity against beta-lactamase positive SCCmec type 2 methicillin-resistant Staphylococcus aureus isolate 11521 by broth microdilution method; procedure, shortened: as §1
Staphylococcus aureus [12] = test: Antibacterial activity against beta-lactamase positive SCCmec type 3 methicillin-resistant Staphylococcus aureus isolate 12597 by broth microdilution method; procedure, shortened: as §1
Staphylococcus aureus [13] = test: Antibacterial activity against beta-lactamase positive SCCmec type 1 methicillin-resistant Staphylococcus aureus isolate 12192 by broth microdilution method; procedure, shortened: as §1
Staphylococcus aureus [14] = test: Induction of mecA gene expression in beta-lactamase positive SCCmec type 4a methicillin-resistant Staphylococcus aureus isolate 14145 at MIC after 1 hr by multiplex PCR method
Staphylococcus aureus [15] = test: Induction of mecA gene expression in beta-lactamase positive SCCmec type 4a methicillin-resistant Staphylococcus aureus isolate 11617 at MIC after 1 hr by multiplex PCR method
Staphylococcus aureus [16] = test: Induction of mecA gene expression in beta-lactamase positive SCCmec type 2 methicillin-resistant Staphylococcus aureus isolate 11521 at MIC after 1 hr by multiplex PCR method
Staphylococcus aureus [17] = test: Antibacterial activity against beta-lactamase positive SCCmec type nontypeable methicillin-resistant Staphylococcus aureus isolate 17329 by broth microdilution method; procedure, shortened: as §1
Staphylococcus aureus [18] = test: Antibacterial activity against beta-lactamase positive SCCmec type 4a methicillin-resistant Staphylococcus aureus isolate 14145 by broth microdilution method; procedure, shortened: as §1
Staphylococcus aureus [19] = test: Induction of mecA gene expression in beta-lactamase positive SCCmec type 2 methicillin-resistant Staphylococcus aureus isolate 17256 at MIC after 1 hr by multiplex PCR method
Staphylococcus aureus [20] = test: Antibacterial activity against beta-lactamase positive SCCmec type 2 methicillin-resistant Staphylococcus aureus isolate 17256 by broth microdilution method; procedure, shortened: as §1
Staphylococcus aureus [21] = test: Induction of mecA gene expression in beta-lactamase positive SCCmec type 2 methicillin-resistant Staphylococcus aureus isolate 15855 at MIC after 1 hr by multiplex PCR method
Staphylococcus aureus [22] = test: Antibacterial activity against beta-lactamase positive SCCmec type 4a methicillin-resistant Staphylococcus aureus isolate 12639 by broth microdilution method; procedure, shortened: as §1
Staphylococcus aureus [23] = test: Induction of mecA gene expression in beta-lactamase positive SCCmec type 4a methicillin-resistant Staphylococcus aureus isolate 12639 at MIC after 1 hr by multiplex PCR method
Staphylococcus aureus [24] = test: Antibacterial activity against beta-lactamase positive SCCmec type 4a methicillin-resistant Staphylococcus aureus isolate 14154 by broth microdilution method; procedure, shortened: as §1
Staphylococcus aureus [25] = test: Induction of mecA gene expression in beta-lactamase positive SCCmec type 2 methicillin-resistant Staphylococcus aureus isolate 17357 at MIC after 1 hr by multiplex PCR method
Staphylococcus aureus [26] = test: Induction of mecA gene expression in beta-lactamase positive SCCmec type 3 methicillin-resistant Staphylococcus aureus isolate 12662 at MIC after 1 hr by multiplex PCR method
Staphylococcus aureus [27] = test: Antibacterial activity against beta-lactamase positive SCCmec type 2 methicillin-resistant Staphylococcus aureus isolate 15855 by broth microdilution method; procedure, shortened: as §1
Staphylococcus aureus [28] = test: Induction of mecA gene expression in beta-lactamase positive SCCmec type 2 methicillin-resistant Staphylococcus aureus isolate 11218 at MIC after 1 hr by multiplex PCR method
Staphylococcus aureus [29] = test: Antibacterial activity against beta-lactamase positive SCCmec type 3 methicillin-resistant Staphylococcus aureus isolate 14567 by broth microdilution method; procedure, shortened: as §1
Staphylococcus aureus [30] = test: Antibacterial activity against beta-lactamase positive SCCmec type 2 methicillin-resistant Staphylococcus aureus isolate 17357 by broth microdilution method; procedure, shortened: as §1
Staphylococcus aureus [31] = test: Induction of mecA gene expression in beta-lactamase positive SCCmec type 1 methicillin-resistant Staphylococcus aureus isolate 12192 at MIC after 1 hr by multiplex PCR method
Staphylococcus aureus [32] = test: Induction of mecA gene expression in beta-lactamase positive SCCmec type 4a methicillin-resistant Staphylococcus aureus isolate 14154 at MIC after 1 hr by multiplex PCR method
Staphylococcus aureus [33] = test: Induction of mecA gene expression in beta-lactamase positive SCCmec type 1 methicillin-resistant Staphylococcus aureus isolate 12575 at MIC after 1 hr by multiplex PCR method
Staphylococcus aureus [34] = test: Antibacterial activity against beta-lactamase positive SCCmec type 4a methicillin-resistant Staphylococcus aureus isolate 11617 by broth microdilution method; procedure, shortened: as §1
Staphylococcus aureus [35] = test: Antibacterial activity against beta-lactamase positive SCCmec type 3 methicillin-resistant Staphylococcus aureus isolate 12617 by broth microdilution method; procedure, shortened: as §1
Staphylococcus aureus [36] = test: Induction of mecA gene expression in beta-lactamase positive SCCmec type 3 methicillin-resistant Staphylococcus aureus isolate 12617 at MIC after 1 hr by multiplex PCR method

SMILES	fold change (FC) (Staphylococcus aureus [1])	fold change (FC) (Staphylococcus aureus [2])	MIC (Staphylococcus aureus [3])	fold change (FC) (Staphylococcus aureus [4])	fold change (FC) (Staphylococcus aureus [5])	MIC (Staphylococcus aureus [6])	MIC (Staphylococcus aureus [7])	MIC (Staphylococcus aureus [8])	fold change (FC) (Staphylococcus aureus [9])	MIC (Staphylococcus aureus [10])	MIC (Staphylococcus aureus [11])	MIC (Staphylococcus aureus [12])	MIC (Staphylococcus aureus [13])	fold change (FC) (Staphylococcus aureus [14])	fold change (FC) (Staphylococcus aureus [15])	fold change (FC) (Staphylococcus aureus [16])	MIC (Staphylococcus aureus [17])	MIC (Staphylococcus aureus [18])	fold change (FC) (Staphylococcus aureus [19])	MIC (Staphylococcus aureus [20])	other results
Nc1nc(/C(=N/O)C(=O)N[C@@H]2C(=O)N3C(C(=O)O)=C(/C=C4\CCN([C@@H]5CCNC5)C4=O)CS[C@H]23)ns1 [CEFTOBIPROLE]	27	24	2 µg/mL (≈ 3.74 µM)	4	20	0.5 µg/mL (≈ 0.935 µM)	2 µg/mL (≈ 3.74 µM)	0.5 µg/mL (≈ 0.935 µM)	65	0.5 µg/mL (≈ 0.935 µM)	0.5 µg/mL (≈ 0.935 µM)	2 µg/mL (≈ 3.74 µM)	2 µg/mL (≈ 3.74 µM)	14	30	49	4 µg/mL (≈ 7.48 µM)	1 µg/mL (≈ 1.87 µM)	3	4 µg/mL (≈ 7.48 µM)	fold change (FC) (Staphylococcus aureus [21]): 57; MIC (Staphylococcus aureus [22]): 0.5 µg/mL (≈ 0.935 µM); fold change (FC) (Staphylococcus aureus [23]): 5; MIC (Staphylococcus aureus [24]): 1 µg/mL (≈ 1.87 µM); fold change (FC) (Staphylococcus aureus [25]): 3; fold change (FC) (Staphylococcus aureus [26]): 22; MIC (Staphylococcus aureus [27]): 1 µg/mL (≈ 1.87 µM); fold change (FC) (Staphylococcus aureus [28]): 3; MIC (Staphylococcus aureus [29]): 2 µg/mL (≈ 3.74 µM); MIC (Staphylococcus aureus [30]): 4 µg/mL (≈ 7.48 µM); fold change (FC) (Staphylococcus aureus [31]): 53; fold change (FC) (Staphylococcus aureus [32]): 20; fold change (FC) (Staphylococcus aureus [33]): 52; MIC (Staphylococcus aureus [34]): 0.5 µg/mL (≈ 0.935 µM); MIC (Staphylococcus aureus [35]): 2 µg/mL (≈ 3.74 µM); fold change (FC) (Staphylococcus aureus [36]): 38
Cc1onc(-c2ccccc2)c1C(=O)N[C@@H]1C(=O)N2[C@@H]1SC(C)(C)[C@@H]2C(=O)O [OXACILLIN]	27	31	> 256 µg/mL	50	2	4 µg/mL (≈ 9.96 µM)	> 256 µg/mL	256 µg/mL (≈ 638 µM)	66	32 µg/mL (≈ 79.7 µM)	256 µg/mL (≈ 638 µM)	> 256 µg/mL	> 256 µg/mL	5	5	13	256 µg/mL (≈ 638 µM)	16 µg/mL (≈ 39.9 µM)	4	256 µg/mL (≈ 638 µM)	fold change (FC) (Staphylococcus aureus [21]): 25; MIC (Staphylococcus aureus [22]): 64 µg/mL (≈ 159 µM); fold change (FC) (Staphylococcus aureus [23]): 2; MIC (Staphylococcus aureus [24]): 16 µg/mL (≈ 39.9 µM); fold change (FC) (Staphylococcus aureus [25]): 15; fold change (FC) (Staphylococcus aureus [26]): 18; MIC (Staphylococcus aureus [27]): 256 µg/mL (≈ 638 µM); fold change (FC) (Staphylococcus aureus [28]): 3; MIC (Staphylococcus aureus [29]): 256 µg/mL (≈ 638 µM); MIC (Staphylococcus aureus [30]): > 256 µg/mL; fold change (FC) (Staphylococcus aureus [31]): 41; fold change (FC) (Staphylococcus aureus [32]): 6; fold change (FC) (Staphylococcus aureus [33]): 69; MIC (Staphylococcus aureus [34]): 8 µg/mL (≈ 19.9 µM); MIC (Staphylococcus aureus [35]): > 256 µg/mL; fold change (FC) (Staphylococcus aureus [36]): 50
